Test results taken from ChEMBL document CHEMBL1148626, “Synthesis and biological evaluation of novel, peripherally selective chromanyl imidazolethione-based inhibitors of dopamine beta-hydroxylase” (2006).
Calls of active or inactive are those of the source. The calls are words filed in the database; no cut-off is given here.

Experiments:
[1] = target: T1, Dopamine beta-hydroxylase (Homo sapiens) (UniProt P09172); assay: Effect on DBH activity in presence of dopamine by measuring Noradrenaline level; assay type: functional; set-up: concentration or dose not given beside the values
T1 sequence (whole entry): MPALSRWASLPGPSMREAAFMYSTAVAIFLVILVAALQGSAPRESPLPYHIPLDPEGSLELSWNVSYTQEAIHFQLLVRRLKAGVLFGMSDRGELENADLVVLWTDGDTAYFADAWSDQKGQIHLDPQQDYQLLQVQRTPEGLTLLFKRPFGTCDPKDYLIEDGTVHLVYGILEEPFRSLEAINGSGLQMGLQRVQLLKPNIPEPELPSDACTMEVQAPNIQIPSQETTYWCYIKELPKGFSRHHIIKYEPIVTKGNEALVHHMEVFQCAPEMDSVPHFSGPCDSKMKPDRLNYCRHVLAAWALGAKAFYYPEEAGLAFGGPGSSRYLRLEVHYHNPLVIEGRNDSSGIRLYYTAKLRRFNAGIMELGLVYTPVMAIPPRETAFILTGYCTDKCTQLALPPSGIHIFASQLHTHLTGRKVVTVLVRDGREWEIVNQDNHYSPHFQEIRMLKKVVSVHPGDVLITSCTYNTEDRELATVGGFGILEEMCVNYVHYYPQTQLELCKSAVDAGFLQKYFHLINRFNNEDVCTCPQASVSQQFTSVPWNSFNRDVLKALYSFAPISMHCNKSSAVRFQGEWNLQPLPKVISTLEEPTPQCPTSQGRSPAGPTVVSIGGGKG
How it was run: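 Inhibitor at 5 µM in 200 mM sodium acetate pH 5.0 containing N-ethylmaleimide, CuSO4, catalase, pargyline, fumarate and 20 mM ascorbate. Preincubated 20 min at 37 °C, then dopamine added as substrate and reacted 45 min at 37 °C. Stopped with perchloric acid and filtered. Noradrenaline formed quantified by HPLC-ECD (0.75 V). Residual activity given as % of control, mean ± SEM of three experiments.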

Mus musculus [2] = assay: Decrease in noradrenaline tissue levels in mice heart at 100 mg/kg, po after 18 hrs; assay type: functional, organism-based; set-up: dose 100 mg/kg; settings: NMR1
How it was run: (§1)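 Male NMRI mice housed 10 per cage on a 12 h light/dark cycle at 22 °C. Compound given at 100 mg/kg by oral gavage in water vehicle. Animals decapitated at set times postdose; heart tissue held in 0.2 M perchloric acid for 12 h at 4 °C in the dark, then filtered. NA measured by HPLC with electrochemical detection. Expressed as % of vehicle control, mean ± SEM, n=4 per group.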

Mus musculus [3] = assay: Time for maximum effect for noradrenaline tissue reduction at 100 mg/kg, po; assay type: functional, organism-based; set-up: dose 100 mg/kg; settings: NMR1
How it was run: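 Mice given 100 mg/kg orally in water by gavage. Heart taken 6, 9, 18 and 24 h postdose and extracted in 0.2 M perchloric acid. Noradrenaline measured by HPLC with electrochemical detection, as % of control without inhibitor. Mean ± SEM, four animals per group. Time of maximum effect taken from the time course.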

Mus musculus [4] = organism: Mus musculus; assay: Effect on noradrenaline levels in mouse left ventricle after 9 hrs; assay type: functional, organism-based; settings: NMR1, Heart left ventricle
How it was run: (§2)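 Male NMRI mice given test compound or vehicle (water) orally by gavage at a range of doses. At 9 h postdose, decapitation. Tissue (left ventricle or brain parietal cortex) weighed, held in 0.2 M perchloric acid 12 h at 4 °C in the dark, then filtered by centrifugation. Noradrenaline measured by HPLC with electrochemical detection. Value given as % of vehicle control.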

Mus musculus [5] = organism: Mus musculus; assay: Decrease in noradrenaline tissue levels in mouse brain parietal cortex after 9 hrs; assay type: functional, organism-based; settings: NMR1; how it was run: as §2
Mus musculus [6] = assay: Effect on recovery of noradrenaline levels in mice at 100 mg/kg after 24 hrs; assay type: functional; how it was run: as §1
Rattus norvegicus [7] = assay: Decrease in noradrenaline tissue levels in rat at 100 mg/kg, po after 9 hrs; assay type: functional, organism-based; set-up: dose 100 mg/kg; settings: Wistar
How it was run: (§3)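 Male Wistar rats dosed orally by gavage at 100 mg/kg, with water as vehicle. Killed by decapitation 9 h postdose. Frontal and parietal cortex, left atrium and left ventricle taken, extracted in 0.2 M perchloric acid (12 h, 4 °C, dark) and filtered. Noradrenaline by HPLC-electrochemical detection, as % of control without inhibitor. Mean ± SEM, four animals per group.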

Rattus norvegicus [8] = organism: Rattus norvegicus; assay: Decrease in noradrenaline tissue levels in rat brain parietal and frontal cortex; assay type: functional, organism-based; settings: Wistar, Cerebral cortex; how it was run: as §3

Row | Structure (SMILES) | Activity [1] | also measured
1 | COc1ccc2c(c1)C[C@@H](n1c(CCNCc3ccccc3)cnc1S)CO2 | 66% | 
2 | Cl.NCCc1cnc(S)n1[C@H]1COc2c(F)cc(F)cc2C1 | 3.3% | Activity (Mus musculus [2]): Active; Tmax (Mus musculus [3]): 9 h; Activity (Mus musculus [4]): Dose-dependent effect; Activity (Mus musculus [5]): inactive; Activity (Mus musculus [6]): 50%; Activity (Rattus norvegicus [7]): Active; Activity (Rattus norvegicus [8]): inactive
3 | NCCc1cnc(S)n1[C@H]1COc2c(cccc2[N+](=O)[O-])C1 | 53.2% | 
4 | COc1cc(Cl)cc2c1OC[C@H](n1c(CCN)cnc1S)C2 | 36.7% | 
5 | Cl.NCc1c[nH]c(=S)n1[C@H]1CCc2c(F)cc(F)cc2C1 [NEPICASTAT HYDROCHLORIDE] | 0% | Activity (Mus musculus [2]): Active; Tmax (Mus musculus [3]): 9 h; Activity (Mus musculus [4]): Dose-dependent effect; Activity (Mus musculus [5]): Dose-dependent effect; Activity (Mus musculus [6]): 50%; Activity (Rattus norvegicus [7]): Active; Activity (Rattus norvegicus [8]): Active
6 | Oc1ccc2c(c1)C[C@@H](n1c(CCNCc3ccccc3)cnc1S)CO2 | 4.5% | 
7 | NCCc1cnc(S)n1[C@H]1COc2c(O)cccc2C1 | 125% | 
8 | NCCc1cnc(S)n1[C@H]1COc2c(F)cccc2C1 | 6.9% | 
9 | NCCc1cnc(S)n1[C@H]1COc2ccc(O)cc2C1 | 0% | 
10 | NCCc1cnc(S)n1[C@H]1COc2ccc([N+](=O)[O-])cc2C1 | 94.8% | 
11 | CNCCc1c[nH]c(=S)n1[C@H]1COc2c(F)cc(F)cc2C1 | 2.6% | 
12 | NCCc1cnc(S)n1C1CSc2ccc(O)cc2C1 (stereo unspecified) | 27.3% | 
13 | NCCc1cnc(S)n1[C@@H]1COc2c(F)cc(F)cc2C1 | 50.2% | 
14 | NCc1cnc(S)n1[C@H]1COc2ccccc2C1 | 0% | 
15 | NCCCc1cnc(S)n1[C@H]1CCc2c(F)cc(F)cc2C1 | 8.1% | 
16 | COc1cccc2c1OC[C@H](n1c(CCN)cnc1S)C2 | 6.9% | 
17 | NCCc1cnc(S)n1[C@H]1COc2cc(Cc3ccccc3)c(O)cc2C1 | 86.1% | 
18 | NCCc1cnc(S)n1[C@H]1CCc2ccccc2C1 | 16.8% | 
19 | NCc1cnc(S)n1[C@H]1COc2ccc(O)cc2C1 | 17.8% | 
20 | NCCc1cnc(S)n1[C@H]1COc2ccc(F)cc2C1 | 8% | 
21 | NCc1cnc(S)n1[C@H]1COc2c(F)cc(F)cc2C1 | 4.1% | Activity (Mus musculus [2]): Active
22 | CNCCc1cnc(S)n1[C@H]1COc2ccccc2C1 | 2.2% | 
23 | NCCc1cnc(S)n1[C@H]1CCc2c(F)cc(F)cc2C1 | 1.6% | Activity (Mus musculus [2]): Active
24 | CNCCc1cnc(S)n1[C@H]1COc2ccc(O)cc2C1 | 15.5% | 
25 | NCCc1cnc(S)n1[C@H]1COc2c(cc(F)c(F)c2F)C1 | 8.2% | 
26 | COc1ccc2c(c1)CC(n1c(CCN)cnc1S)CS2 (stereo unspecified) | 99.4% | 
27 | COc1ccc2c(c1)C[C@@H](n1c(CCN)cnc1S)CO2 | 54.5% | 
28 | NCCc1cnc(S)n1[C@H]1COc2cc(F)c(F)cc2C1 | 9.4% | 
29 | NCCc1cnc(S)n1[C@H]1COc2ccccc2C1 | 3% | 
30 | COc1cc(Cl)c2c(c1)C[C@@H](n1c(CCN)cnc1S)CO2 | 94% | 
